Consider 1 compound from ChEMBL document CHEMBL2016433 (Bioorg Med Chem, 2012).

The subject of assay [1] is U-937. The assay can be described thus: Induction of apoptosis in human U937 cells expressing mouse Bcl-2 gene assessed as expression of Bcl-2 protein at 1 to 100 uM by acridine orange based microscopy. In kind it is functional, cell-based. In short, it runs like this: (§1)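 U937 stable transfectants carrying murine bcl-2 (U937mBCL2) or empty pMEP vector were kept in medium with hygromycin B 50 µg/mL. They were treated for 24 h with compound or DMSO. Apoptotic nuclei were scored by fluorescence microscopy after acridine orange staining; mean and SD of three determinations.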

The subject of assay [2] is U-937. Briefly: Induction of apoptosis in human U937 cells expressing pMEP assessed as expression of Bcl-2 protein at 1 to 100 uM by acridine orange based microscopy. In kind it is functional, cell-based. The essentials:
as §1

Assay [3] deals with MOLT-3. The assay can be described thus: Cytotoxicity against human MOLT3 cells assessed as cell viability after 24 hrs. As to conditions: MOLT-3, 24 h. In kind it is functional, cell-based.
Assay [4] deals with MOLT-3. Briefly: Cytotoxicity against human MOLT3 cells after 24 hrs by trypan blue exclusion assay. In kind it is functional.
Assay [5] has as its system MOLT-3. Briefly: Induction of apoptosis in human MOLT3 cells after 24 hrs by acridine orange staining based fluorescence microscopy. In kind it is functional. In short, it runs like this: (§2)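 HeLa, MOLT-3 and THP-1 cells were treated with increasing concentrations for 24 h, then stained with acridine orange and more than 600 cells scored by fluorescence microscopy for condensed or fragmented nuclei. AC30 is the concentration giving 30% apoptotic cells, from a best-fit curve versus log concentration.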

The subject of assay [6] is THP-1. The assay can be described thus: Cytotoxicity against human THP1 cells assessed as cell viability after 24 hrs. In kind it is functional, cell-based. To be noted: THP-1, 24 h.
Assay [7] concerns THP-1. The assay can be described thus: Cytotoxicity against human THP1 cells after 24 hrs by trypan blue exclusion assay. In kind it is functional.
For assay [8], the system named is THP-1. Briefly: Induction of apoptosis in human THP1 cells after 24 hrs by acridine orange staining based fluorescence microscopy. In kind it is functional. In short, it runs like this:
as §2

Assay [9] concerns HeLa. Briefly: Cytotoxicity against human HeLa cells assessed as cell viability after 24 hrs. In kind it is functional, cell-based. In short, it runs like this:
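MOLT-3, THP-1 and HeLa cells were treated with increasing concentrations for 24 h at 37 °C, 5% CO₂. Total cells were counted by haemocytometer with trypan blue. IC50 is the concentration cutting total cell count by 50%, taken from a best-fit curve of the value versus log concentration.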

Assay [10] relates to HeLa. Briefly: Cytotoxicity against human HeLa cells after 24 hrs by trypan blue exclusion assay. In kind it is functional. In short, it runs like this:
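MOLT-3, THP-1 or HeLa cells were grown in RPMI 1640 with 5–10% FBS; for THP-1 the medium also held 10 mM HEPES, 1 mM pyruvate and 4.5 g/L glucose. Cells were seeded in 96 wells with increasing compound concentrations and incubated 24 h at 37 °C, 5% CO₂. CC30 is the concentration giving 30% trypan blue-positive cells, taken from a best-fit curve of y versus log x.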

The test system of assay [11] is HeLa. Briefly: Induction of apoptosis in human HeLa cells after 24 hrs by acridine orange staining based fluorescence microscopy. In kind it is functional. In short, it runs like this: as §2
Assay [12] concerns HT-29. The assay can be described thus: Cytotoxicity against human HT-29 cells assessed as cell viability after 48 hrs. In kind it is functional, cell-based. As to conditions: HT-29, 48 h. The essentials:
(§3)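 HT-29, HepG2 and MCF7 cells were treated in wells with increasing concentrations for 48 h at 37 °C, 5% CO₂. Total cell count was taken by haemocytometer. IC50 is the concentration inhibiting total count by 50%, from a best-fit curve of the value versus log concentration.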

The subject of assay [13] is HT-29. Briefly: Cytotoxicity against human HT-29 cells after 48 hrs by trypan blue exclusion assay. In kind it is functional. The essentials:
(§4)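 Adherent HT-29, HepG2 and MCF7 cells were seeded in 96 wells with increasing concentrations and incubated 48 h at 37 °C, 5% CO₂. Trypan blue exclusion was done directly in the culture wells. CC30 is the concentration giving 30% cytotoxicity, from a best-fit curve versus log concentration.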

The test system of assay [14] is HT-29. The assay can be described thus: Cytotoxicity against human HT-29 cells assessed as compound concentration causing 30% reduction in formazan product formation after 48 hrs by MTS assay. In kind it is functional. As to conditions: HT-29, 48 h. The essentials: (§5)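 HT-29, HepG2 and MCF7 cells were exposed to increasing concentrations for 48 h. MTS reagent was then added directly to the wells, incubated a further 4 h, and absorbance read at 490 nm. MAIC30 is the concentration reducing formazan formation by 30%, from a best-fit curve versus log concentration.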
Background: Formazan colour is commonly taken as a measure of viable cells.

The test system of assay [15] is HepG2. Briefly: Cytotoxicity against human HepG2 cells assessed as cell viability after 48 hrs. In kind it is functional, cell-based. As to conditions: HepG2, 48 h. The essentials: as §3
For assay [16], the system named is HepG2. Briefly: Cytotoxicity against human HepG2 cells after 48 hrs by trypan blue exclusion assay. In kind it is functional. In short, it runs like this: as §4
Assay [17] concerns HepG2. The assay can be described thus: Cytotoxicity against human HepG2 cells assessed as compound concentration causing 30% reduction in formazan product formation after 48 hrs by MTS assay. In kind it is functional. As to conditions: HepG2, 48 h. In short, it runs like this: as §5
In assay [18] the test system is MCF7. Briefly: Cytotoxicity against human MCF7 cells assessed as cell viability after 48 hrs. In kind it is functional, cell-based. To be noted: MCF7, 48 h. The essentials:
as §3

Assay [19] has as its system MCF7. The assay can be described thus: Cytotoxicity against human MCF7 cells after 48 hrs by trypan blue exclusion assay. In kind it is functional. The essentials:
as §4

Assay [20] concerns MCF7. Briefly: Cytotoxicity against human MCF7 cells assessed as compound concentration causing 30% reduction in formazan product formation after 48 hrs by MTS assay. In kind it is functional. As to conditions: MCF7, 48 h. The essentials:
as §5

The subject of assay [21] is U-937. Briefly: Cytotoxicity against human U937 cells assessed as induction of cell death at 1 to 100 microM after 24 hrs by trypan blue exclusion method. In kind it is functional, cell-based.
Assay [22] has as its system U-937. Briefly: Induction of apoptosis in human U937 cells at 100 uM after 24 hrs by acridine orange staining based microscopy. In kind it is functional, cell-based. The essentials: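 U937 cells were treated for 24 h at 37 °C with 1–100 µM compound or vehicle, then stained with acridine orange. Over 600 cells were scored by fluorescence microscopy; apoptosis was defined as uniformly stained nuclei with chromatin condensation or nuclear fragmentation. Mean and SD of at least three determinations.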

Activity calls are given as the source filed them.

One may read the IC50 as the concentration at which inhibition is half-maximal. Usually IC30 stands for the concentration needed for an effect of 30%. As to `CC(=O)OC[C@H]1O[C@@H](SSCc2ccc(CSS[C@@H]3O[C@H](COC(C)=O)[C@H](OC(C)=O)[C@H](OC(C)=O)[C@H]3OC(C)=O)cc2)[C@H](OC(C)=O)[C@@H](OC(C)=O)[C@H]1OC(C)=O`, in assay [1], the outcome was inactive. Also, the result in assay [2], in assay [21] and in [22] was Active. Also, the IC50 in assay [3] is more than 100 µM; in assay [6], more than 100 µM; in [9], more than 100 µM; in [12], 63 µM; in [15], 51 µM; in [18], 38 µM. Further, the CC30 in assay [4] was 29 µM; in [7] it was 93 µM; in assay [10] it was more than 100 µM; in assay [13], 61 µM; in assay [16] it was 98 µM; in [19], 69 µM. Besides, the AC30 in [5] came to 24 µM; in [8] it was 88 µM; in assay [11] it was 62 µM. Besides, the IC30 in [14] was 23 µM; in [17], 30 µM; in [20], 63 µM.
